Laboratory results: publication PMC2729716 (Biochemistry, 2009)
Where no end group is shown, it is not given here.

How the values were obtained:
[1] = system: HIV Vif; conditions: micromolar levels of chelator; cited from earlier work
[2] = Zinc-induced aggregation by light scattering; type: physicochemical; conditions: 15 µM peptide, 1 molar equivalent Zn2+, 200 mM MOPS pH 7.4, 80 mM NaCl, 1.8 mM TCEP, 20 °C, 200 s
How it was run: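 Wild-type and mutant peptides handled anaerobically in TCEP buffers; concentration set by A280 in 6M guanidine hydrochloride. Zn(NO3)2 hand-mixed into sample in a Peltier-held cuvette. Light scattering followed over time on a single-photon counting fluorometer; single exponential functions fitted to intensity versus time.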

[3] = system: GST-Cul5 (human Cul5 amino acids 1–384); assay: HCCHp pull-down by GST-Cul5; type: binding; conditions: GST control, 40 µM Zn(NO3)2 vs no zinc
How it was run: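 GST-Cul5 (human Cul5 residues 1–384, from E. coli) immobilised on glutathione resin, 10 min at 4 °C, in 50 mM HEPES pH 7.4, 150 mM NaCl, 200 µM TCEP; 20 µM peptide added for 10 min; split, ±40 µM Zn(NO3)2 for 10 min; six washes; SDS-PAGE, SYPRO Ruby stain; bands normalised to a 27-kDa marker and quantified against peptide and GST-Cul5 standard curves.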

Molecule | Effect of chelator on Cul5 recruitment and APOBEC3G degradation [1] | Total change in scattered light intensity, rank order of peptides [2] | Change in amount of HCCHp bound to GST when zinc was included [3]
c1ccc(CN(CCN(Cc2ccccn2)Cc2ccccn2)Cc2ccccn2)nc1 [N,N,N′,N′-tetrakis-(2-pyridylmethyl) ethylenediamine] | inhibits Cul5 recruitment and APOBEC3G degradation |  | 
ELADQLIALYYFDCFSDSAIRKALLGHIVSPRCEYQAGHNKV (cysteines drawn unpaired) [H108A] |  | H108A < H139A < H127A < wild type < C114S < C114/133S < C133S | 
ELADQLIHLYYFDCFSDSAIRKALLGAIVSPRCEYQAGHNKV (cysteines drawn unpaired) [H127A] |  | H108A < H139A < H127A < wild type < C114S < C114/133S < C133S | 
ELADQLIHLYYFDCFSDSAIRKALLGHIVSPRCEYQAGANKV (cysteines drawn unpaired) [H139A] |  | H108A < H139A < H127A < wild type < C114S < C114/133S < C133S | 
ELADQLIHLYYFDCFSDSAIRKALLGHIVSPRCEYQAGHNKV (cysteines drawn unpaired) [HCCHp] |  | H108A < H139A < H127A < wild type < C114S < C114/133S < C133S | did not increase significantly
ELADQLIHLYYFDCFSDSAIRKALLGHIVSPRSEYQAGHNKV [C133S] |  | H108A < H139A < H127A < wild type < C114S < C114/133S < C133S | 
ELADQLIHLYYFDSFSDSAIRKALLGHIVSPRCEYQAGHNKV [C114S] |  | H108A < H139A < H127A < wild type < C114S < C114/133S < C133S | 
